Sampled rows, rich in hits. Any-hit rate of the full collection: about 2.2%.
ASAP1 inh – ASAP1 ArfGAP inhibition. inhibition, % at 16.5 µM. ASAP1-stimulated ARF1 GTP hydrolysis, GDP FP detection. Q9ULH1. actives 0.19% (n = 360,000). AID 624377; in the data active = inhibition above about 25%;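 note: 0% = vehicle with enzyme and substrate and 100% = no enzyme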
Target sequence (Q9ULH1 325-724 limits assumed): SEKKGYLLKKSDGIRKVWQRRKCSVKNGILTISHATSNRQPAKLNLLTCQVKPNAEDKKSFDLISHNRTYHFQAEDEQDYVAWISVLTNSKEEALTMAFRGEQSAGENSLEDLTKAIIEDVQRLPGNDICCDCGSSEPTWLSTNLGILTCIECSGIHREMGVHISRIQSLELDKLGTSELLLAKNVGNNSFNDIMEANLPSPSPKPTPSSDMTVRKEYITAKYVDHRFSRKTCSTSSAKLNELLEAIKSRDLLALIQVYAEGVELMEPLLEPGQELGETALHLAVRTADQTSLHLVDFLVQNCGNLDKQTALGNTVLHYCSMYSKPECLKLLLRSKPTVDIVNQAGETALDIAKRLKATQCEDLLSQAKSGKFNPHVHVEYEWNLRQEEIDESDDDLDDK
ARFGAP1 inhibitor – inhibits rat ARF GTPase activating protein 1; inhibition, % at 16.5 µM; Arfgap1-stimulated ARF1 GTP hydrolysis, GDP FP detection; Q62848; AID 651572; actives 0.26% (n = 360,000);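 active = inhibition above a per-plate limit, mean inhibition of low control wells plus 3 SD, cut at about 25% in these data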;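 note: 0% = DMSO wells with enzyme and 100% = wells lacking Arfgap1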
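Material: truncated rat Arfgap1 GAP domain; Incubation: compound-enzyme preincubation 20 min, reaction 120 min, detection 60 min, 25 °C; Read-out: percent inhibition of Arfgap1-stimulated GTP hydrolysis; Technique: FP, GDP Alexa 633 tracer displaced from anti-GDP antibody, 620/688 nm; Controls: No-Arfgap1 wells (100%) versus DMSO full-reaction wells (0%); Replication: single well per compound.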
rCAG RNA binder – r(CAG) repeat RNA binding; TO-PRO-1 dye displacement fluorescence; inhibition, % at 3 µM; actives 1.3% (n = 370,000);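 active = inhibition above the plate cutoff, the mean of all test compounds on that plate plus 3 SD, cut at about 35% in these data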;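 note: 0% = DMSO alone and 100% = 100 µM mitoxantrone as full dye displacement; higher means more dye released from RNA so lower well fluorescence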
NadD block – inhibitors of Staphylococcus aureus NadD; purified NadD enzyme, colorimetric absorbance read-out; inhibition, % at 20 µM; actives 0.78% (n = 360,000); AID 602399; in the data active = inhibition above about 26%
NadD inh conf – confirmation of Staphylococcus aureus NadD inhibitors; shares compounds with NadD block; purified S. aureus NadD, colorimetric enzyme assay; inhibition, % at 20 µM; actives 13% (n = 2,000); AID 624309; in the data active = inhibition mostly above about 42%, no sharp cut-off; inactive = mostly below about 42%
Numbers without * were called inactive; · = no result shown.

SMILES	ASAP1 inh	ARFGAP1 inhibitor	rCAG RNA binder	NadD block	NadD inh conf
NC(=O)[C@H]1CC2(CC(c3cccc(NC(=O)COc4ccc(Cl)cc4)c3)=NO2)CN1C(=O)C(c1ccccc1)c1ccccc1 (some centres undefined)	0	10	13	33*	33
COc1ccccc1C(=O)NC1CCCCN(Cc2ccc(C)cc2)C1=O (centres undefined)	·	·	1	·	·
COc1ccc(/C=N/NC(=O)c2ccn[nH]2)cc1COc1ccc([N+](=O)[O-])c(C)c1	12	14	12	31*	22
COc1cccc(-c2nc(N3CCN(c4ccccc4)CC3)c3ccccc3n2)c1O	-10	-12	4	31*	8
O=C(Nc1ccc(F)cc1)Nc1ccc(N2CCCC2)c(S(=O)(=O)Nc2ccccc2Cl)c1	8	10	37*	30*	28
O=C(CN1C(=O)c2cccnc2Oc2ccc(Cl)cc21)N1CCCC1	1	3	-3	-3	·
COc1ccc(C=NNC(=O)Cc2cc(=O)[nH][nH]2)c(OC)c1	·	·	15	·	·
O=C(Nc1ccc(Cl)cc1)c1nc[nH]c1C(=O)Nc1ccccc1F	0	-3	3	5	·
COc1ccccc1-n1c(Cc2cccc3ccccc23)nnc1SCC(=O)O	-1	9	15	·	·
COc1ccccc1NS(=O)(=O)c1cc(NC(=O)Nc2ccccc2)ccc1N1CCCCC1	-1	0	26	35*	24
O=C1OCC(c2ccccc2)=C1c1ccccc1	-9	1	7	5	·
Cc1sc(NC(=O)CN2CCCC2)nc1-c1ccc2c(c1)CCN2C(=O)c1cccc(F)c1	6	-6	6	16	·
O=C(CSCc1cccc(Br)c1)N=Nc1c(O)[nH]c2ccccc12	4	-5	6	-1	·
O=C(NCc1nc2ccccc2[nH]1)C1=C[C@@H](c2csc3ccccc23)C[C@@H](OCc2ccc(CO)cc2)O1	16	2	14	34*	39
Cc1ccc(Cc2c(-c3ccco3)nc3ccc(Br)cn23)cc1	-9	0	23	30*	18
CCC1SC2=NC(C)=C(C(=O)OCCOC)C(/C=C/c3ccccc3OC)N2C1=O (centres undefined)	-8	1	-2	5	·
CCOC(=O)[C@]12CCCC=C1N(CCC1=CCCCC1)C(=O)[C@H](CC(=O)NCCCN1CCCC1=O)C2	-5	-14	-1	·	·
Cc1ccc(S(=O)(=O)N2CCN(c3ncnc4scc(-c5ccc(F)cc5)c34)CC2)cc1	-10	5	2	37*	14
CC(C)C[C@@H](CN1CCCC1CN1C(=S)NC[C@@H]1Cc1ccc(O)cc1)N1C[C@H](Cc2ccc(O)cc2)N(CC2CCCCC2)C1=S (some centres undefined)	13	12	15	54*	30
O=C(Cn1c2ccccc2c(=O)c2ccccc21)N/N=C/c1cc([N+](=O)[O-])ccc1N1CCCCC1	-2	-4	5	47*	9
Cc1cc(Br)c2nc(-c3cccc(Br)c3)c(Cc3cccc(Cl)c3)n2c1	9	-1	15	·	·
O=C(Nc1nnc(-c2cccs2)o1)c1cc(-c2ccccc2)nc2ccccc12	-13	6	44*	55*	51*
COc1ccccc1NS(=O)(=O)c1cccc(C(=O)N/N=C(\C)c2ccncc2)c1	6	-6	5	4	·
Cc1ccc(-c2cc(C(=O)NN=Cc3ccc(-c4ccccc4)cc3)[nH]n2)cc1	·	·	10	·	·
Cn1c(-c2ccc(C=O)s2)nc2c3ccccc3c3ccccc3c21	0	3	14	50*	11
SMILES	ASAP1 inh	ARFGAP1 inhibitor	rCAG RNA binder	NadD block	NadD inh conf
CC1(C(=O)NS(=O)(=O)c2ccccc2)CCN1C(=O)Cc1cccc2ccccc12 (centres undefined)	-9	6	11	-5	·
C[C@H](CO)N1C[C@H](C)[C@@H](CN(C)Cc2ccncc2)OCCCC[C@H](C)Oc2ccc(NC(=O)CCCN(C)C)cc2C1=O	1	6	5	54*	27
O=C(Nc1nc2ccccc2s1)c1cnccn1	3	-3	2	-5	·
CC1C/C=C/C=C/C=C/C=C/C(O[C@@H]2O[C@H](C)[C@@H](O)[C@H](N)[C@@H]2O)CC2OC(O)(CC(O)CC3OC3/C=C/C(=O)O1)CC(O)C2C(=O)O (some centres undefined)	-17	8	14	·	·
C=CCOc1ccc(C2/C(=C(/O)c3ccc4c(c3)CC(C)O4)C(=O)C(=O)N2CCCN2CCOCC2)cc1 (centres undefined)	-12	4	10	29*	36
CC(=O)Oc1ccc(C(=O)[C@H]2[C@H]3C(=O)N(c4ccc5ccccc5c4)C(=O)[C@H]3[C@@H]3C=CC=NN32)cc1	5	5	18	40*	16
COc1ccc(/C=C(\NC(=O)c2ccc(OC)cc2)C(=O)Nc2cccc(C(=O)O)c2)cc1	3	-10	18	4	·
CCOc1ccc(N2C(=O)C3Sc4[nH]c(=O)sc4C(/C=C/c4ccccc4)C3C2=O)cc1 (centres undefined)	2	-4	57*	32*	46
O=[N+]([O-])c1c(Cl)cc(Cl)cc1Cl	0	1	1	·	·

Bioassay records (PubChem)
